Where two headings read alike, the source gives them in different places. Ends that are not written are not given here. Peptide text beside a SMILES is read from it. * marks the point of attachment. 5FAM = O=C1OC2(c3ccc(O)cc3Oc3cc(O)ccc32)c2ccc(C(=O)*)cc21
Columns and labels:
rNln E475A = rNln E475A (Rattus norvegicus, UniProt P42676, E498A); type: binding
In short: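 Rat Nln (Met37–Ser704, E475A) with a C-terminal 6xHis tag, expressed in E. coli BL21(DE3) and purified by Ni-affinity and SEC. FAM-labelled Dyn A peptides (FAM replacing Tyr1; 18 nM final) were mixed with 0–50 µM Nln in aCSF (0.2 µM ZnSO4, pH 7.2) plus 0.01% Triton X-100. Polarization was read at 25 °C (ex 485/em 535 nm). ΔmP versus no-Nln was fitted to one-site binding with ligand depletion for KD.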

recombinant human Nln [1] = molecular target: T1, recombinant human Nln (Homo sapiens, UniProt Q9BYT8); settings: read-out: Ki (published value); inhibition of Nln; cited from earlier work
T1 sequence (Q9BYT8 38-704): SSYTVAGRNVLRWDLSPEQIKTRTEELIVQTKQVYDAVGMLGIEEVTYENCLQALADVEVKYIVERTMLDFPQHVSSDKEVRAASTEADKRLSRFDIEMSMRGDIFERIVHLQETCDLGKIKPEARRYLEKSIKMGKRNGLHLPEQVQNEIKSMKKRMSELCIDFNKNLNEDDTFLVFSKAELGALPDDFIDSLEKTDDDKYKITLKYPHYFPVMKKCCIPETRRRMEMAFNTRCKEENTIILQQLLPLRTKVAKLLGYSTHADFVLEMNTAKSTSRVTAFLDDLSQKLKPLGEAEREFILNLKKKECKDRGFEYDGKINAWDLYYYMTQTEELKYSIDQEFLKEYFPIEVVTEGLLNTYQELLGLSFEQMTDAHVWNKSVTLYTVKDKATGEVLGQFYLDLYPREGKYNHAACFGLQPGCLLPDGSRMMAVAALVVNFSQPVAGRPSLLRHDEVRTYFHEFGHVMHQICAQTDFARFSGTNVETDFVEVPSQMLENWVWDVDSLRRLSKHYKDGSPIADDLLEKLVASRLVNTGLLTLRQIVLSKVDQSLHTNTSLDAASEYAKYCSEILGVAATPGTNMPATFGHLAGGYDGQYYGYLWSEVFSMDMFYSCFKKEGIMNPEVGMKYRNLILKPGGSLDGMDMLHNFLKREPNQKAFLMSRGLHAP

recombinant human Nln [2] = molecular target: T1, recombinant human Nln; experiment: Competition of Dyn A peptides with quenched fluorogenic Nln substrate; type: biochemical
In short: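 N-terminally 6xHis-tagged human Nln (Ser38–Pro704) was incubated in aCSF at 37 °C with 15 µM quenched substrate Mca-Pro-Leu-Gly-Pro-D-Lys(DNP)-OH, ± Dyn A peptide at 0.1–100 µM. Fluorescence was recorded continuously for 20 min under initial-velocity conditions (<10% substrate consumed). V0 was expressed as % of the no-peptide control and fitted to three-parameter log(inhibitor)–response to give IC50. Ki was calculated by Cheng–Prusoff (Km 8 µM). n=4, duplicates.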

Sequence of rNln E475A (P42676 37-704 E498A): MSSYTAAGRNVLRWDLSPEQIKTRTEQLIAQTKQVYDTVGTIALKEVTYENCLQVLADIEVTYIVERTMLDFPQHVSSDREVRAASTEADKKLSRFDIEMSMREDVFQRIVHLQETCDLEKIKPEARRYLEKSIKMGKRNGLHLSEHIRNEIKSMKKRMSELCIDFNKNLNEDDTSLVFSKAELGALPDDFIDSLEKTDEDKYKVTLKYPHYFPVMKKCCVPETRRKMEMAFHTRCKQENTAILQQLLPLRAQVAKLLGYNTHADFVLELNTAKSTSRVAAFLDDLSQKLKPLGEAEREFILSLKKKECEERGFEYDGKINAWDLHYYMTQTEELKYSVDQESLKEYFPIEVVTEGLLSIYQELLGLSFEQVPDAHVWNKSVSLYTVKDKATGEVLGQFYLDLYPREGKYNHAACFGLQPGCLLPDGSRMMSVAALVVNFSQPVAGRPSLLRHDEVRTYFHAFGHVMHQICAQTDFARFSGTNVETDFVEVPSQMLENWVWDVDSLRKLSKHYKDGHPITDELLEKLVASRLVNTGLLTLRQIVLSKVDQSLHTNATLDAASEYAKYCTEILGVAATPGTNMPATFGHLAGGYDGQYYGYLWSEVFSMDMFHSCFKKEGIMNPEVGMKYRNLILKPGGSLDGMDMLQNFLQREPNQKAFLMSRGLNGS

| Molecule | Kd (rNln E475A) [µM] | Ki (recombinant human Nln [2]) [µM] | also measured |
| --- | --- | --- | --- |
| CC[C@H](C)[C@H](NC(=O)[C@H](CCCNC(=N)N)NC(=O)[C@H](CCCNC(=N)N)NC(=O)[C@H](CC(C)C)NC(=O)[C@H](Cc1ccccc1)NC(=O)CNC(=O)CNC(=O)c1ccc2c(c1)C(=O)OC21c2ccc(O)cc2Oc2cc(O)ccc21)C(=O)N[C@@H](CCCNC(=N)N)C(=O)N1CCC[C@H]1C(=O)N[C@@H](CCCCN)C(=O)N[C@@H](CC(C)C)C(=O)N[C@@H](CCCCN)C(=O)N[C@@H](Cc1c[nH]c2ccccc12)C(=O)N[C@@H](CC(=O)O)C(=O)N[C@@H](CC(N)=O)C(=O)N[C@@H](CCC(N)=O)C(=O)O [FAM-^2GGFLRRIRPKLKWDNQ^17] | 3.26 |  |  |
| CC[C@H](C)[C@H](NC(=O)[C@H](CCCNC(=N)N)NC(=O)[C@H](CCCNC(=N)N)NC(=O)[C@H](CC(C)C)NC(=O)[C@H](Cc1ccccc1)NC(=O)CNC(=O)CNC(=O)[C@@H](N)Cc1ccc(O)cc1)C(=O)N[C@@H](CCCNC(=N)N)C(=O)N1CCC[C@H]1C(=O)N[C@@H](CCCCN)C(=O)N[C@@H](CC(C)C)C(=O)N[C@@H](CCCCN)C(=O)O [Dyn A (1–13)] |  |  | Ki (recombinant human Nln [1]): 1.19 µM |
| YGGFLRRIR [Dyn A (1–9)] |  | ~6 |  |
| CC[C@H](C)[C@H](NC(=O)[C@H](CCCNC(=N)N)NC(=O)[C@H](CCCNC(=N)N)NC(=O)[C@H](CC(C)C)NC(=O)[C@H](Cc1ccccc1)NC(=O)CNC(=O)CNC(=O)c1ccc2c(c1)C(=O)OC21c2ccc(O)cc2Oc2cc(O)ccc21)C(=O)N[C@@H](CCCNC(=N)N)C(=O)N1CCC[C@H]1C(=O)N[C@@H](CCCCN)C(=O)N[C@@H](CC(C)C)C(=O)N[C@@H](CCCCN)C(=O)O [FAM-^2GGFLRRIRPKLK^13] | 4.69 |  |  |
| CC[C@H](C)[C@H](NC(=O)[C@H](CCCNC(=N)N)NC(=O)[C@H](CCCNC(=N)N)NC(=O)[C@H](CC(C)C)NC(=O)[C@H](Cc1ccccc1)NC(=O)CNC(=O)CNC(=O)c1ccc2c(c1)C(=O)OC21c2ccc(O)cc2Oc2cc(O)ccc21)C(=O)N[C@@H](CCCNC(=N)N)C(=O)N1CCC[C@H]1C(=O)O [FAM-^2GGFLRRIRP^10] (5FAM-GGFLRRIRP-OH) | 8.46 |  |  |
| CC[C@H](C)[C@H](NC(=O)[C@H](CCCNC(=N)N)NC(=O)[C@H](CCCNC(=N)N)NC(=O)[C@H](CC(C)C)NC(=O)[C@H](Cc1ccccc1)NC(=O)CNC(=O)CNC(=O)[C@@H](N)Cc1ccc(O)cc1)C(=O)N[C@@H](CCCNC(=N)N)C(=O)N1CCC[C@H]1C(=O)N[C@@H](CCCCN)C(=O)N[C@@H](CC(C)C)C(=O)N[C@@H](CCCCN)C(=O)N[C@@H](Cc1c[nH]c2ccccc12)C(=O)N[C@@H](CC(=O)O)C(=O)N[C@@H](CC(N)=O)C(=O)N[C@@H](CCC(N)=O)C(=O)O [Dyn A (1–17)] |  | ~6 |  |

Reference: article PMC11310207 (Scientific Reports, 2024)
